# A selection: hits, their analogues and other compounds. The true share with any hit is near 2.3%.
# MC4R antag cAMP: human MC4R antagonism in cAMP assay; MC4R-expressing cells, MTII-stimulated cAMP, LANCE TR-FRET; inhibition, % at 6.5 µM; 0.48% of 360,000 active; AID 540295;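 active = inhibition above its plate's cutoff, the mean of tested wells on that plate plus 3 SD, cut at about 29% in these data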;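 note: 0% = Melanotan II alone and 100% = Melanotan II plus saturating MCL0020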
# Target sequence (P32245 whole entry, looked up): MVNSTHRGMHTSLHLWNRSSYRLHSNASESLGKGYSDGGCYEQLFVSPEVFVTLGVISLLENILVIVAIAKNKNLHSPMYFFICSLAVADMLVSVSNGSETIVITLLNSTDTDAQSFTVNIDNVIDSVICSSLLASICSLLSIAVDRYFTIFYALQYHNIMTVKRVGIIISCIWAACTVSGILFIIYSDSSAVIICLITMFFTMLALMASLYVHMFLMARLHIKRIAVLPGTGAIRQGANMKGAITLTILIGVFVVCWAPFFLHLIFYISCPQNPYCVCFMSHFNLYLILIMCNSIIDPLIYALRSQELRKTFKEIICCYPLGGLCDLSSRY
#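 system = U2OS cells with stable human MC4R expression | also added = Melanotan II challenge after compound preincubation | dosing = one concentration, 6.5 µM nominal | incubation = compound 30 min, challenge 1 h, detection 1 h | measured by = TR-FRET with Eu-cAMP and labeled anti-cAMP, 671 nm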
# bovine MsrA act: activators of bovine methionine sulfoxide reductase A; purified bovine MsrA, absorbance read-out; activation, % at 10.6 µM; 0.3% of 360,000 active; AID 602163; in the data active = activation above about 7.5%;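 note: 0% = vehicle and 100% = reference activator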
# MsrA inhibitor: bovine MsrA inhibition. AID 651718. inhibition, % at 15.5 µM. purified bovine MsrA, absorbance read-out. 0.75% of 360,000 active; in the data active = inhibition above about 4.5%;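 note: 0% = vehicle wells with enzyme and 100% = reference inhibitor wells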
# MC4R ag barr: agonists of human melanocortin 4 receptor (MC4R) beta-arrestin; P32245; U2OS MC4R beta-arrestin complementation, luminescence; percent of melanotan II response, DMSO zero; activation, % at 8.9 µM; 0.98% of 360,000 active;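 active = activation above a per-plate cutoff, the mean activation of sample wells on that plate plus 3 SD, cut at about 8% in these data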
# cAMP nonselect: U2OS forskolin cAMP inhibition counter-screen; shares compounds with MC4R antag cAMP; parental U2OS, LANCE TR-FRET; inhibition, % at 6.5 µM; 26% of 1,600 active;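 active = mean inhibition over triplicates above the low-control well mean plus 3 SD, set per campaign, cut at about 13% in these data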;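 note: signal is single emission at 671 nm which falls as cellular cAMP rises; 0% = forskolin-stimulated wells and 100% = buffer without forskolin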
# MC4R antag conf: human MC4R cAMP antagonism confirmation; inhibition, % at 6.5 µM; AID 602195; 27% of 1,600 active; shares compounds with MC4R antag cAMP; MC4R-expressing cells, MTII-stimulated cAMP, TR-FRET; in the data active = inhibition above about 29%;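 note: 0% = agonist stimulated wells alone and 100% = agonist stimulated wells plus saturating reference antagonist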
# * = called active by the depositor; x = not tested or not shown.
SMILES,MC4R antag cAMP,bovine MsrA act,MsrA inhibitor,MC4R ag barr,cAMP nonselect,MC4R antag conf
CCOC(=O)c1c(NC(=O)CSc2ncn[nH]2)sc(C(=O)N(C)C)c1C,2,-7,0,0,x,x
C=C1C(=O)C23C(O)C1CCC2C12CCCC(C)(COC(C)=O)C1C(O)C3(O)OC2 (stereo not drawn),31*,-10,-1,-2,8,-13
COc1ccc(CNc2ccc([N+](=O)[O-])cn2)cc1,14,-3,3,1,x,x
Cc1ccc(Cn2c(SCC(=O)N3CC(=O)Nc4ccccc43)nc3ccccc3c2=O)cc1,29*,-1,4,0,-1,-5
CC(C)N1C(=O)S/C(=C/c2ccccc2OCc2ccc(C(=O)O)cc2)C1=O,31*,-2,1,-1,-4,-4
COC(=O)c1cc2c(ccn2-c2ccc(F)cc2)n1CC(=O)OC(C)C,31*,-1,0,0,4,2
CC(C)OC(=O)CNc1n[nH]c(=S)[nH]c1=O,41*,-5,1,0,3,13
CCCCC(NC(=O)Cc1c(C)c2cc3c4c(oc3c(C)c2oc1=O)CCCC4)C(=O)O (stereo not drawn),11,-2,0,0,x,x
COc1ccc(/C=C/C(=O)Nc2cc(C)on2)cc1,-3,-4,0,-1,x,x
COCCNC(=O)/C(C#N)=C/c1ccccc1Br,9,-4,1,0,x,x
N#CCC(=O)Nc1ccc(C(=O)OCC(=O)Nc2ccccc2Sc2ccccc2)cc1,31*,1,2,1,-3,9
CCOC(=O)C1=C(COC(=O)c2sccc2C)NC(=O)NC1C (stereo not drawn),-8,-3,0,-1,x,x
O=S1(=O)CCC(NC(=S)Nc2ccc(Cl)cc2)C1 (stereo not drawn),-2,-3,0,0,x,x
CC1CCN(c2nc(Cl)nc(Nc3ccc([N+](=O)[O-])cc3)n2)CC1,32*,-3,0,-3,6,36*
Cc1nn(CC(=O)Nc2ccc3c(c2)nc2n3CCN(C3CCCCC3)C2)c(=O)c2ccccc12,5,0,0,-2,x,x
Cc1nc(SCC(=O)N2CCCCCC2)c2c(=O)n(C)c(=O)n(CC(C)C)c2n1,33*,-1,0,1,3,13
O=C(NCc1cccnc1)C1CC(c2ccc(F)cc2)=NO1 (stereo not drawn),-2,-2,x,-2,x,x
CC1CC(C)CN(C(=O)Nc2ccc(Br)cc2)C1 (stereo not drawn),30*,-2,-1,2,-3,-8
CC(C)Cc1nc2oc3c(Cl)ncnc3c2c2c1CCCC2,46*,-2,-1,-2,14*,32*
O=C(NC(=S)NCc1ccccc1)c1ccc(Br)o1,-4,-4,0,-3,x,x
CC(=O)OC1CCC2(C)C(CCC3C4CC=C(C(C)=O)C4(C)OC(=O)CC32)C1 (stereo not drawn),42*,0,1,-2,31*,-20
Cc1cc(C)c(/C=N/n2c(C)cc(C)c(C#N)c2=O)c(C)c1,29*,-2,0,0,-1,-8
O=C(Cn1cc(C(F)(F)F)ccc1=O)NC(c1ccccc1)c1ccccc1,36*,-2,0,-1,4,9
C=CCOc1c(Br)cc(/C=N/O)cc1OCC,0,-6,1,-1,x,x
CC(C)[C@H](CN1CCC[C@H]1CN1C(N)=NC[C@H]1C(C)C)N1C[C@@H](Cc2ccccc2)N(CCCC2CCCC2)C1=N,30*,0,x,0,-3,27
Cc1c(/C=N/n2cnnc2)c2ccccc2n1CCOc1ccc(Cl)cc1,-2,-5,1,7,x,x
O=C(Cn1ncc(Cl)c(Cl)c1=O)NC1CCS(=O)(=O)C1 (stereo not drawn),7,-1,0,0,x,x
CCOC(=O)CSc1nnc(NCC(=O)OC(C)C)c(=O)[nH]1,35*,-1,1,-1,18*,28
CCN(CC)CCNC(=O)c1cc(-c2ccc(Br)s2)nc2ccccc12,33*,-2,1,5,7,-9
COC(=O)c1ccc(-c2noc(CN(C)CCC3CCCCO3)n2)cc1 (stereo not drawn),2,-2,2,-1,x,x

# Source: PubChem (The Scripps Research Institute Molecular Screening Center)
